Reference: PubChem BioAssay
Calls of active or inactive are those of the source.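 How the source made its calls, unless noted: active means visually confirmed hit in the image check and inhibition above 20%; inconclusive means visually confirmed hit but inhibition not above 20%; inactive means no visual hit in the image check.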

Columns and labels:
[1] = inhibitors of TNFa-induced NFkB p65 translocation, primary screen, imaging, HUVEC, MLSMR starter and 10KST1 sets (AID 438;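 active means inhibition above 20% together with a positive visual image hit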;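 further: compound added about 3h40 before a 20 min TNFalpha stimulation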;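 on inhibition: signal is the nuclear over cytoplasmic p65 intensity ratio per well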); details: HUVEC TNFa-induced p65 nuclear translocation; cell count: measured here: nuclei count (cytotoxicity indicator), at 2.08 µM; inhibition: at 2 µM, stronger effect = higher value, 0% TNFa-plus-vehicle, 100% no-TNFa wells
[2] = inhibitors of mutant huntingtin aggregation, primary screen, imaging, exon1htt(103Q)mCFP cells, high-content imaging (AID 483;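 active means visual image review flags a hit and inhibition of aggregation exceeds 20%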;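 further: compound exposure lasted 3 days before fixation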;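 on nuclei count: percent of the per-plate median nuclei count of sample wells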); details: exon1htt(103Q)mCFP cell line, aggregate imaging, at 2 µM; inhibition of aggregation: stronger effect = higher value; nuclei count: measured here: cell count, toxicity
[3] = inhibitors of E-selectin induction by TNFa, primary screen, imaging, HUVEC, immunofluorescence, MLSMR starter and 10KST1 sets (AID 487); details: HUVEC TNFalpha-induced E-selectin immunofluorescence imaging, at 2 µM; inhibition: stronger effect = higher value; nuclei count: measured here: cell number, toxicity;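 on inhibition: signal is fraction of cell area covered by stained E-selectin grains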;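 on nuclei count: 100% = median nuclei count of all wells on the same plate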
[4] = target: Voltage-gated potassium channel subunit beta-2 (Rattus norvegicus) (UniProt P62483); test: KvBeta enzyme negative modulators, primary screen, biochemical, NADPH fluorescence (AID 622;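 active means fluorescence slope higher than the sample average by over 3 SD, cut at about -0.22 in these data, passing the limit was not always enough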;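 further: slope of raw intensity against log time taken from 70 to 1610 s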); details: recombinant KvBeta, 4-cyanobenzaldehyde reduction, at 10 µM, stronger effect = higher value
Voltage-gated potassium channel subunit beta-2 (Rattus norvegicus), sequence (P62483 whole entry, looked up): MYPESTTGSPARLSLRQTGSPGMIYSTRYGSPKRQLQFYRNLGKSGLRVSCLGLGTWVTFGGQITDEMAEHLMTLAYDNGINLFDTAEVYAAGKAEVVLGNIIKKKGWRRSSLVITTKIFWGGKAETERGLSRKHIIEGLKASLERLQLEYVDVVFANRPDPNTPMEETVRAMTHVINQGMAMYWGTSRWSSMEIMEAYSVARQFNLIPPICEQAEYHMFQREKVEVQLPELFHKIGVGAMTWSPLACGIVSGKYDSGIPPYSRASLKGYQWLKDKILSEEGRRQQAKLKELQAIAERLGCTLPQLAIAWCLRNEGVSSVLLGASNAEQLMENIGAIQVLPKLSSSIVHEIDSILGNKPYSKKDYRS

[5] = target: Voltage-gated potassium channel subunit beta-2 (Rattus norvegicus) (UniProt P62483); test: KvBeta positive modulators, primary screen, biochemical, NADPH fluorescence (AID 623;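 active means NADPH fluorescence slope more negative than the mean of all samples by about 3 SD, 99.7% confidence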;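 further: fluorescence intensity change per second fitted from 20 to 320 s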); details: Recombinant KvBeta, NADPH fluorescence decrease slope, 10 min; at 10 µM; stronger effect = lower value
[6] = target: Alpha-2C adrenergic receptor (Homo sapiens) (UniProt P18825); test: modulators of alpha2C/GIRK thallium flux, primary screen, cell-based, HEK293 alpha2C/GIRK1/2 (AID 624;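 active means fluorescence slope after compound addition differing from the mean of all screened samples at 99.7% confidence, in either direction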;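 further: slope of fluorescence ratio to pre-addition baseline per second over 15 to 24 s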); details: thallium flux BTC fluorescence, at 10 µM, actives lie on both sides
Alpha-2C adrenergic receptor (Homo sapiens), sequence (P18825 whole entry, looked up): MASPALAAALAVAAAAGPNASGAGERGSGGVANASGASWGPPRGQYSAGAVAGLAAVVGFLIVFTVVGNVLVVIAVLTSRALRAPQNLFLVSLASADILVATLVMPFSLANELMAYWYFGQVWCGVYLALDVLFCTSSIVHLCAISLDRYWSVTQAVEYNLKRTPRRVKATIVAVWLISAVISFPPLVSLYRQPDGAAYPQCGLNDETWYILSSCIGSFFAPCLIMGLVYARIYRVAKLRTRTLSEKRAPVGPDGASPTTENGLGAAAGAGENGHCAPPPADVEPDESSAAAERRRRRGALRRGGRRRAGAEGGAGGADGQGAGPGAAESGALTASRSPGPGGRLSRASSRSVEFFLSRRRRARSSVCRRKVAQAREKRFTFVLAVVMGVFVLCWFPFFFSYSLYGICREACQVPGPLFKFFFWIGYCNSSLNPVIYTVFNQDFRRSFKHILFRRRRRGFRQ

[7] = inhibitors of larval lipid processing in zebrafish, primary screen, whole organism, PED6 fluorescence, gall bladder and intestine (AID 686;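 active means a full or partial loss of lipid-probe fluorescence in the fish gall bladder, intestine or both, judged by eye; inactive means no fluorescence loss, or compound toxic to the fish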;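 further: larvae 5 to 7 days old with five fish per well; signal comes from phospholipase A2 cleavage of quenched PED6 carried via bile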); details: Zebrafish larvae PED6 lipid processing, fluorescence scoring; screened at 20 µM (by protocol)
Method in brief: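 Incubation: overnight exposure of larvae to compound plus PED6 / Test system: live zebrafish larvae aged 5-7 days, whole organism / Amount: 5 larvae per well / Read-out basis: visual per-well fluorescence inhibition score / Signal: visual fluorescence microscopy scoring of gall bladder, gut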

[8] = inhibitors of Sendai virus-induced IRF3 signaling, primary screen, TLR/RLR signaling modifier project, cell-based, Sendai virus stimulus, luciferase, 10K MLSCN set (AID 602276;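 active means inhibition at or above 50% at 10 µM; inactive means inhibition below 50%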;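 further: firefly luciferase from ISG56 promoter only with Renilla not read in this screen; 0% = Sendai virus plus DMSO and 100% = medium plus DMSO without virus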); details: HEK293 RL24 IRF3 luciferase reporter, at 10 µM, stronger effect = higher value
[9] = inhibitors of poly I:C-induced TLR3 signaling, primary screen, cell-based, poly I:C stimulus, luciferase, 10K MLSCN set (AID 602277;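 active means inhibition of the reporter signal at or above 50%; inactive means inhibition below 50%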); details: HEK293-TLR3 RL24 IRF3 luciferase reporter, at 10 µM, stronger effect = higher value

Structure (SMILES) | cell count [1] | inhibition [1] | inhibition of aggregation [2] | nuclei count [2] [%] | inhibition [3] | nuclei count [3] [%] | fluorescence slope [4] | NADPH fluorescence slope [5] | slope [6] | outcome [7] | inhibition [8] | inhibition [9]
CN(c1ccccc1C(=O)NCC1CCCO1)S(C)(=O)=O (centres undefined) | 314 | 3.8% (inactive) | 4.6% (inactive) | 94.8 | -12.5% (inactive) | 93.8 | -0.444 (inactive) | -3.7e-05 (inactive) | 0.00536 (inactive) | inactive | 15.7% (inactive) | 14.6% (inactive)
O=C(Nc1sccc1C(=O)NCc1ccco1)c1cccnc1 | 343 | 2.1% (inactive) | -22.2% (inactive) | 103 | -92.1% (inactive) | 119 | -0.461 (inactive) | -3.3e-05 (inactive) | 0.00445 (inactive) | inactive | 5.47% (inactive) | -21.6% (inactive)
O=C(Nc1nnc(C2CCCC2)s1)C1CCN(S(=O)(=O)c2ccc(Cl)cc2)CC1 | 349 | 0% (inactive) | 18.7% (inactive) | 85.1 | -83.1% (inactive) | 104 | -0.345 (inactive) | -1.7e-05 (inactive) | 0.00671 (inactive) | inactive | 13.4% (inactive) | 6.21% (inactive)
O=C(c1ccccc1)c1ccc(N2CCNCC2)cc1 | 395 | 4.3% (inactive) | -14.4% (inactive) | 92.6 | 2.4% (inactive) | 102 | -0.518 (inactive) | 5.3e-06 (inactive) | 0.00569 (inactive) | inactive | -41.5% (inactive) | -73.5% (inactive)
O=C(O)c1ccc(C2SCC(=O)N2Cc2ccccc2)cc1 (centres undefined) | 323 | -0.4% (inactive) | 15.9% (inactive) | 57.9 | 7.3% (inactive) | 101 | -0.382 (inactive) | 1.2e-05 (inactive) | 0.00611 (inactive) | inactive | -6.17% (inactive) | 0.315% (inactive)
C1CCN=C(Nc2nc3c(s2)CCCC3)CC1 | 432 | 7.3% (inactive) | -10.9% (inactive) | 118 | 8.7% (inactive) | 110 | -0.413 (inactive) | -3.8e-05 (inactive) | 0.00517 (inactive) | inactive | -23.9% (inactive) | -50% (inactive)
Cn1c(C(=O)NCc2cccnc2)cc2sccc21 | 560 | -4.9% (inactive) | 1.2% (inactive) | 104 | -25% (inactive) | 110 | -0.436 (inactive) | 3.4e-05 (inactive) | 0.00497 (inactive) | inactive | -11.9% (inactive) | -21.5% (inactive)
N#Cc1c(-c2ccc3c(c2)OCO3)csc1N | 584 | -4.7% (inactive) | 7.8% (inactive) | 94 | -102% (inactive) | 106 | -0.451 (inactive) | -4.4e-05 (inactive) | 0.00604 (inactive) | inactive | -35.4% (inactive) | -84.4% (inactive)
c1cncc(C2Nc3ccccc3-c3nc4ccccc4n32)c1 (centres undefined) | 428 | 21.8% (active) | 2.7% (inactive) | 93.3 | -151% (inactive) | 116 | -0.37 (inactive) | -5.6e-05 (inactive) | 0.00507 (inactive) | inactive | -7% (inactive) | -38.6% (inactive)
O=C(CSc1nnc(-c2ccc(Br)cc2)n1C1CCCCC1)N1CCCC1 | 306 | -17.8% (inactive) | 5.3% (inactive) | 101 | 4.3% (inactive) | 81.3 | -0.371 (inactive) | 1.5e-05 (inactive) | 0.00599 (inactive) | inactive | -3.56% (inactive) | -4.51% (inactive)
CCC(C(=O)NC(C)CCc1ccco1)n1nc(C)n2c(cc3occc32)c1=O (centres undefined) | 488 | 6% (inactive) | -13.2% (inactive) | 84.5 | -121% (inactive) | 98.3 | -0.475 (inactive) | -2e-05 (inactive) | 0.00405 (inactive) | inactive | 2.28% (inactive) | 2.25% (inactive)
N#CCC(=O)Nc1ncn(Cc2ccccc2Cl)n1 | 273 | -2.5% (inactive) | -6% (inactive) | 87.3 | -51.5% (inactive) | 105 | -0.456 (inactive) | 1.5e-06 (inactive) | 0.00405 (inactive) | inactive | -5.79% (inactive) | 4.42% (inactive)
CCOc1ccc(NS(=O)(=O)c2cc(Cl)ccc2OC)cc1 | 279 | -4.2% (inactive) | 19.4% (inactive) | 95.4 | -147% (inactive) | 129 | -0.282 (inactive) | 1.3e-05 (inactive) | 0.00586 (inactive) | inactive | 14.5% (inactive) | 21% (inactive)
CCOC(=O)c1sc(NC(=O)CSc2ncn(-c3ccccc3)n2)nc1C | 527 | -6.5% (inactive) | 14.5% (inactive) | 102 | -8% (inactive) | 69.6 | -0.363 (inactive) | 2.2e-05 (inactive) | 0.00535 (inactive) | inactive | 13.7% (inactive) | 13% (inactive)
O=C(OC1CCc2ccccc2C1=O)c1ccccc1O (centres undefined) | 304 | 3.8% (inactive) | -0.1% (inactive) | 100 | -86.8% (inactive) | 106 | -0.386 (inactive) | -5.3e-05 (inactive) | 0.00569 (inactive) | inactive | -5.07% (inactive) | -40.5% (inactive)
O=C(C1CCCO1)N1CCN(S(=O)(=O)c2ccccc2)CC1 (centres undefined) | 328 | 4% (inactive) | 3.2% (inactive) | 86.5 | -28.4% (inactive) | 102 | -0.439 (inactive) | -8.1e-05 (inactive) | 0.00532 (inactive) | inactive | 12.6% (inactive) | 12.9% (inactive)
Cc1cc(C(=O)N2CCCc3ccccc32)no1 | 312 | -4.5% (inactive) | 13% (inactive) | 77.3 | -10.5% (inactive) | 89.2 | -0.39 (inactive) | -4.1e-06 (inactive) | 0.00507 (inactive) | inactive | -8.74% (inactive) | -14.5% (inactive)
COC(=O)c1ccc(COC(=O)c2c(C)nn(Cc3ccccc3Cl)c2Cl)o1 | 431 | -20.9% (inactive) | 7% (inactive) | 73.5 | 46.3% (inactive) | 70.3 | -0.408 (inactive) | 1.7e-05 (inactive) | 0.00741 (inactive) | inactive | 17.9% (inactive) | 19.2% (inactive)
NS(=O)(=O)c1ccc(NC(=O)CSc2nnc(Cc3cccs3)n2-c2ccccc2)cc1 | 253 | -10.8% (inactive) | 7.5% (inactive) | 73.5 | -24.9% (inactive) | 100 | -0.45 (inactive) | -4.3e-05 (inactive) | 0.00519 (inactive) | inactive | 17.4% (inactive) | 21.4% (inactive)
COc1ccc(N2CCN(C(=O)CSc3ccccc3)CC2)cc1 | 393 | -11.8% (inactive) | 1.5% (inactive) | 105 | -18.6% (inactive) | 108 | -0.401 (inactive) | -5.3e-05 (inactive) | 0.00515 (inactive) | inactive | -14.2% (inactive) | -34.1% (inactive)
O=C(c1ccc2snnc2c1)N1CCOCC1 | 370 | 6.3% (inactive) | -11.2% (inactive) | 107 | -50.1% (inactive) | 117 | -0.371 (inactive) | -4.9e-05 (inactive) | 0.00486 (inactive) | inactive | 10.1% (inactive) | 13.9% (inactive)
COc1ccc(S(=O)(=O)NCCSCc2ccco2)cc1Cl | 362 | 4.4% (inactive) | 13% (inactive) | 94 | 13.2% (inactive) | 108 | -0.424 (inactive) | -6.4e-06 (inactive) | 0.00484 (inactive) | inactive | 20.4% (inactive) | 19.9% (inactive)
O=C(NCC1CCCO1)c1cc(-c2ccncc2)nc2ccc(S(=O)(=O)N3CCOCC3)cc12 (centres undefined) | 878 | 2.1% (inactive) | -9.7% (inactive) | 106 | -91% (inactive) | 129 | -0.387 (inactive) | -9.2e-05 (inactive) | 0.00498 (inactive) | inactive | 10.6% (inactive) | 10.8% (inactive)
Cc1ccc(OCC2Cn3c(nc4c3c(=O)n(C)c(=O)n4C)O2)cc1 (centres undefined) | 423 | 1.8% (inactive) | 22.4% (inactive) | 104 | -13.1% (inactive) | 120 | -0.406 (inactive) | -2.7e-05 (inactive) | 0.00486 (inactive) | inactive | 17.1% (inactive) | 11.7% (inactive)
O=C(O)c1ccc(S(=O)(=O)Cc2ccccc2)cc1 | 422 | 11.4% (inactive) | 3% (inactive) | 88.3 | -81.2% (inactive) | 113 | -0.421 (inactive) | 7.6e-07 (inactive) | 0.00596 (inactive) | inactive | 16.7% (inactive) | 11.3% (inactive)
CCCC(OC(=O)CN1C(=O)COc2ccccc21)C(=O)NC1CCCC1 (centres undefined) | 637 | 5.5% (inactive) | 1.5% (inactive) | 129 | -88% (inactive) | 106 | -0.434 (inactive) | -1.6e-05 (inactive) | 0.00522 (inactive) | inactive | 20.6% (inactive) | 23.6% (inactive)
Cc1nnc(SCCCn2c(N3CCCCC3)nc3c2c(=O)[nH]c(=O)n3C)s1 | 382 | -2.4% (inactive) | -17.5% (inactive) | 109 | -64.9% (inactive) | 93.7 | -0.458 (inactive) | -1.1e-05 (inactive) | 0.00412 (inactive) | inactive | 8.32% (inactive) | 17.6% (inactive)
